Measured values: ChEMBL document CHEMBL1275434, “In vitro evaluation of CBR-2092, a novel rifamycin-quinolone hybrid antibiotic: studies of the mode of action in Staphylococcus aureus” (Antimicrob Agents Chemother, 2008)
In brackets after ≈: the same amount, converted by molar mass. Activity calls are given as the source filed them. The calls are words filed in the database; no cut-off is given here.

Experiments:
Staphylococcus aureus [1] = assay: Antimicrobial activity against Staphylococcus aureus CB1883 harboring rpoB R484H mutant gene, L520 deficient gyrA gene, gyrA S84L mutant gene and R236 duplicated par C gene by broth microdilution method; format: functional
Method in brief: (§1)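 CLSI broth microdilution MIC in MHII broth with 0.002% (vol/vol) polysorbate 80. Isolates came from daily stepwise broth passage at sub-MIC drug (MHII without polysorbate 80, 10^6 CFU/ml inoculum, 20–24 h shaking at 37°C), were purified drug-free, and were sequenced at target loci.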

Staphylococcus aureus [2] = assay: Antimicrobial activity against Staphylococcus aureus CB1884 harboring rpoB R484H mutant gene, L520 deficient gyrA gene, gyrA S84L mutant gene, R236 duplicated par C gene and parCH103Y mutant gene by broth microdilution; format: functional; method in brief: as §1
Staphylococcus aureus [3] = assay: Antimicrobial activity against Staphylococcus aureus CB1952 harboring rpoB S486L, gyrA […], gyrA E88Q, gyrA G532S, parC S80F, parC E84L mutant genes selected after CBR-2092 exposure for 21 days by agar dilution method; format: functional; settings: CB1952, 504 h
Method in brief: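 CLSI agar dilution MIC on MHII base medium against strains from multistep passage (up to 20–21 days) of parents with preexisting rifamycin and/or quinolone resistance.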

Staphylococcus aureus [4] = assay: Inhibition of RNA synthesis in quinolone-resistant Staphylococcus aureus CB814 harboring gyrA S84L and parC S80F mutant genes assessed as decrease in [5,6-3H]uridine incorporation at 0.5 ug/ml; format: functional, organism-based
Method in brief: (§2)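 Macromolecular synthesis time course in S. aureus, measuring incorporation of [methyl-3H]thymidine (DNA), [5,6-3H]uridine (RNA) or [2,3-3H]D-alanine (cell wall). At each time point, incorporation is expressed as percent of the DMSO-treated control culture. Incorporation at time zero is set to 100%.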

Staphylococcus aureus [5] = assay: Antimicrobial activity against rifampin-sensitive Staphylococcus aureus CB190 harboring rpoB D471G mutant gene by broth microdilution method; format: functional
Method in brief: (§3)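 CLSI broth microdilution MIC in cation-adjusted Mueller-Hinton (MHII) broth supplemented with 0.002% (vol/vol) polysorbate 80, included to limit compound loss to plastic surfaces.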

Staphylococcus aureus [6] = assay: Antimicrobial activity against Staphylococcus aureus CB812 harboring rpo B H481Y and gyrA S84L mutant genes by broth microdilution method; format: functional; method in brief: as §3
Staphylococcus aureus [7] = assay: Antimicrobial activity against Staphylococcus aureus CB1327 harboring rpoB H481Y and gyrA S84L mutant genes selected after 0.2 ug/ml drug exposure by broth microdilution method; format: functional
Method in brief: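 CLSI broth microdilution MIC in cation-adjusted Mueller-Hinton (MHII) broth with 0.002% (vol/vol) polysorbate 80. Single-step mutants were selected on agar […], purified by drug-free passage, their phenotype re-verified, and resistance loci sequenced.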

Staphylococcus aureus [8] = assay: Antimicrobial activity against Staphylococcus aureus CB815 harboring rpoB H481Y, gyrA […] and parC S80F mutant genes by agar dilution method; format: functional
Method in brief: (§4)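 CLSI agar dilution MIC with cation-adjusted Mueller-Hinton (MHII) agar as the base medium.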

Staphylococcus aureus [9] = assay: Antimicrobial activity against Staphylococcus aureus CB811 harboring quinolone-resistant gyrA S84L mutant gene by broth microdilution method; format: functional; method in brief: as §3
Staphylococcus aureus [10] = assay: Antimicrobial activity against Staphylococcus aureus CB1881 harboring rpoB R484H mutant gene and L520 deficient gyrA gene by broth microdilution method; format: functional; method in brief: as §1
Staphylococcus aureus [11] = assay: Inhibition of RNA synthesis in rifamycin-resistant Staphylococcus aureus CB370 harboring rpoB H481Y mutant gene assessed as decrease in [5,6-3H]uridine incorporation at 0.5 ug/ml; format: functional, organism-based; method in brief: as §2
Staphylococcus aureus [12] = assay: Antimicrobial activity against rifampin-sensitive Staphylococcus aureus CB190 harboring rpoB N474K mutant gene by broth microdilution method; format: functional; method in brief: as §3
Staphylococcus aureus [13] = assay: Inhibition of cell wall synthesis in rifamycin-resistant Staphylococcus aureus CB370 harboring rpoB H481Y mutant gene assessed as decrease in [2,3-3H]D-alanine incorporation at 0.5 ug/ml; format: functional, organism-based
Method in brief: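 Time-course radiolabel incorporation in S. aureus cultures with test agent. Precursors: [methyl-3H]thymidine (DNA), [5,6-3H]uridine (RNA), L-[3,4,5-3H]leucine (protein), [2,3-3H]D-alanine (cell wall). At each time point, incorporation with agent is expressed relative to the DMSO-treated control culture as percent incorporation. Time-zero incorporation is set to 100%.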

Staphylococcus aureus [14] = assay: Antimicrobial activity against Staphylococcus aureus CB815 harboring rpoB H481Y, gyrA […] and parC S80F mutant genes by broth microdilution method; format: functional; method in brief: as §3
Staphylococcus aureus [15] = assay: Antimicrobial activity against Staphylococcus aureus CB1419 harboring rpoB H481Y and gyrA G572D mutant genes selected after 0.1 ug/ml drug exposure by broth microdilution method
Staphylococcus aureus [16] = assay: Antimicrobial activity against Staphylococcus aureus CB1871 harboring rpoB H481Y mutant gene by broth microdilution method
Staphylococcus aureus [17] = assay: Activity at Staphylococcus aureus DNA topoisomerase 4 subunit ParC S80F mutant
Staphylococcus aureus [18] = assay: Antimicrobial activity against wild-type Staphylococcus aureus CB190 by agar dilution method; format: functional; method in brief: as §4
Staphylococcus aureus [19] = assay: Antimicrobial activity against rifampin-sensitive Staphylococcus aureus CB190 harboring rpoB Q468K mutant gene by broth microdilution method; format: functional; method in brief: as §3
[20] = system: DNA gyrase subunit A (Staphylococcus aureus), P20831 [S84L]; assay: Activity at Staphylococcus aureus wild-type GyrA S84L mutant
Staphylococcus aureus [21] = assay: Antimicrobial activity against Staphylococcus aureus CB1947 harboring rpoB H481Y, gyrA S84L, E697 deficient gyrA, parC G167V mutant genes selected after CBR-2092 exposure for 20 days by broth microdilution method; settings: CB1947, 480 h
Staphylococcus aureus [22] = assay: Antimicrobial activity against Staphylococcus aureus CB1416 harboring rpo BH481Y and gyrA L795S mutant genes selected after 0.1 ug/ml drug exposure by broth microdilution method
Staphylococcus aureus [23] = assay: Inhibition of cell wall synthesis in quinolone-resistant Staphylococcus aureus CB814 harboring gyrA S84L and parC S80F mutant genes assessed as decrease in [2,3-3H]D-alanine incorporation at 0.5 ug/ml; format: functional, organism-based; method in brief: as §2
Staphylococcus aureus [24] = assay: Antimicrobial activity against Staphylococcus aureus CB1880 harboring rpoB R484H mutant gene by agar dilution method; format: functional
Method in brief: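 CLSI agar dilution MIC on MHII base medium against stepwise-passage isolates; passage was in MHII broth without polysorbate 80, daily at 37°C.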

Staphylococcus aureus [25] = assay: Antimicrobial activity against rifampin-sensitive Staphylococcus aureus CB190 harboring rpoB E473 mutant gene by broth microdilution method; format: functional; method in brief: as §3
Staphylococcus aureus [26] = assay: Antimicrobial activity against Staphylococcus aureus CB1947 harboring rpoB H481Y, gyrA S84L, E697 deficient gyrA, parC G167V mutant genes selected after CBR-2092 exposure for 20 days by agar dilution method; settings: CB1947, 480 h
Staphylococcus aureus [27] = assay: Antimicrobial activity against rifampin-sensitive Staphylococcus aureus CB190 harboring rpoB D471Y mutant gene by broth microdilution method; format: functional; method in brief: as §3
Staphylococcus aureus [28] = assay: Antimicrobial activity against Staphylococcus aureus CB1333 harboring rpoB H481Y, parC S80F and parE L517F mutant genes selected after 0.8 ug/ml drug exposure by broth microdilution method; format: functional

Question: What does the source list for CO[C@H]1/C=C/O[C@@]2(C)Oc3c(C)c(O)c4c(O)c(c(/C=N/N5CCC(N(C)C6([C@@H]7CCN(c8c(F)cn9c(=O)c(C(=O)O)cc(C%10CC%10)c9c8C)C7)CC6)CC5)c(O)c4c3C2=O)NC(=O)/C(C)=C\C=C\[C@H](C)[C@H](O)[C@@H](C)[C@@H](O)[C@@H](C)[C@H](OC(C)=O)[C@@H]1C?
Answer: MIC (Staphylococcus aureus [1]): 8 µg/mL (≈ 6.64 µM); MIC (Staphylococcus aureus [2]): 64 µg/mL (≈ 53.1 µM); MIC (Staphylococcus aureus [3]): 4 µg/mL (≈ 3.32 µM); Activity (Staphylococcus aureus [4]): Active; MIC (Staphylococcus aureus [5]): 0.25 µg/mL (≈ 0.207 µM); MIC (Staphylococcus aureus [6]): 0.5 µg/mL (≈ 0.415 µM); MIC (Staphylococcus aureus [7]): 0.5 µg/mL (≈ 0.415 µM); MIC (Staphylococcus aureus [8]): 0.25 µg/mL (≈ 0.207 µM); MIC (Staphylococcus aureus [9]): 0.015 µg/mL (≈ 0.0124 µM); MIC (Staphylococcus aureus [10]): 0.5 µg/mL (≈ 0.415 µM); Activity (Staphylococcus aureus [11]): Active; MIC (Staphylococcus aureus [12]): 0.25 µg/mL (≈ 0.207 µM); Activity (Staphylococcus aureus [13]): Active; MIC (Staphylococcus aureus [14]): 1 µg/mL (≈ 0.83 µM); MIC (Staphylococcus aureus [15]): 1 µg/mL (≈ 0.83 µM); MIC (Staphylococcus aureus [16]): 0.12 µg/mL (≈ 0.0996 µM); CC50 (Staphylococcus aureus [17]): 2700 nM; MIC (Staphylococcus aureus [18]): 0.008 µg/mL (≈ 0.00664 µM); MIC (Staphylococcus aureus [19]): 0.5 µg/mL (≈ 0.415 µM); CC50 [20]: > 150000 nM; MIC (Staphylococcus aureus [21]): 4 µg/mL (≈ 3.32 µM); MIC (Staphylococcus aureus [22]): 0.5 µg/mL (≈ 0.415 µM); Activity (Staphylococcus aureus [23]): Active; MIC (Staphylococcus aureus [24]): 0.032 µg/mL (≈ 0.0265 µM); MIC (Staphylococcus aureus [25]): 0.25 µg/mL (≈ 0.207 µM); MIC (Staphylococcus aureus [26]): 1 µg/mL (≈ 0.83 µM); MIC (Staphylococcus aureus [27]): 0.25 µg/mL (≈ 0.207 µM); MIC (Staphylococcus aureus [28]): 16 µg/mL (≈ 13.3 µM)
